ChEMBL document CHEMBL3822422, “Discovery of the First α-Amino-3-hydroxy-5-methyl-4-isoxazolepropionic Acid (AMPA) Receptor Antagonist Dependent upon Transmembrane AMPA Receptor Regulatory Protein (TARP) γ-8” (J Med Chem, 2016)

Assays:
[1] = Clearance in rat; assay type: ADME, organism-based; conditions: in vivo
Rattus norvegicus [2] = test: Receptor occupancy at TARP gamma-8 containing AMPA receptor in Sprague-Dawley rat at 10 mg/kg, po administered 30 mins prior to addition of 6-[2-Ethoxyethyl-[4-(2-pyridyl)thiazol-2-yl]amino]-3H-1,3-benzothiazol-2-one measured after 40 mins by […]; assay type: functional
Rattus norvegicus [3] = test: Toxicity in Sprague-Dawley rat assessed as motor impairment up to 100 mg/kg, po by inverted screen test; assay type: organism-based; conditions: in vivo
Procedure, shortened: (§1)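 Rats given compound orally (10 or 100 mg/kg), scored on inverted screen for motor impairment; plasma exposure measured; ≥4 rats/group, mean ± SEM; TD50 used with PTZ ED50 for protective index.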

Brain [4] = test: Drug uptake in Sprague-Dawley rat brain at 10 mg/kg, po; assay type: ADME, organism-based; conditions: in vivo
Procedure, shortened: (§2)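 Rats dosed orally 1–30 mg/kg 30 min before iv bolus of non-radiolabelled tracer; brain taken 40 min after tracer; tracer in hippocampus (total binding) and cerebellum (null region) quantified by LC-MS/MS; occupancy by ratio method; brain exposure measured; n = 4 per group, mean ± SEM.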

[5] = Cmax in rat at 3 mg/kg, po; assay type: ADME, organism-based; design: dose 3 mg/kg, route oral; conditions: in vivo
Procedure, shortened: (§3)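 Rats dosed 1 mg/kg iv or 3 mg/kg po; plasma concentration–time profiles give AUC, CL, Vdss, Cmax, Tmax and absolute oral bioavailability; mean and SEM, n = 3.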

Rattus norvegicus [6] = test: Anticonvulsant activity in po dosed Sprague-Dawley rat assessed as inhibition of pentylenetetrazole-induced clonic convulsions at 3 mg/kg administered 30 mins prior to PTZ dosing measured over 30 mins; assay type: functional
Rattus norvegicus [7] = test: Anticonvulsant activity in po dosed Sprague-Dawley rat assessed as inhibition of pentylenetetrazole-induced clonic convulsions at 10 mg/kg administered 30 mins prior to PTZ dosing measured over 30 mins; assay type: functional
Plasma [8] = test: Plasma concentration in Sprague-Dawley rat at 1 mg/kg, po; assay type: ADME, organism-based; conditions: in vivo
Rattus norvegicus [9] = test: Anticonvulsant activity in po dosed Sprague-Dawley rat assessed as inhibition of pentylenetetrazole-induced clonic convulsions administered 30 mins prior to PTZ dosing measured over 30 mins; assay type: functional
Rattus norvegicus [10] = test: Receptor occupancy at TARP gamma-8 containing AMPA receptor in Sprague-Dawley rat at 1 mg/kg, po administered 30 mins prior to addition of 6-[2-Ethoxyethyl-[4-(2-pyridyl)thiazol-2-yl]amino]-3H-1,3-benzothiazol-2-one measured after 40 mins by […]; assay type: functional
[11] = Toxicity in po dosed Sprague-Dawley rat assessed as motor impairment by inverted screen test; assay type: organism-based; conditions: in vivo; procedure, shortened: as §1
Brain [12] = test: Drug uptake in Sprague-Dawley rat brain at 30 mg/kg, po; assay type: ADME, organism-based; conditions: in vivo; procedure, shortened: as §2
Plasma [13] = test: Plasma concentration in Sprague-Dawley rat at 10 mg/kg, po; assay type: ADME, organism-based; conditions: in vivo
Rattus norvegicus [14] = test: Protective index, ratio of TD50 for motor impairment to ED50 for inhibition of pentylenetetrazole-induced clonic convulsions in po dosed Sprague-Dawley rat
Procedure, shortened: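 PI = inverted screen TD50 divided by PTZ ED50. For the ED50, rats were dosed orally 30 min before PTZ (35 mg/kg, sc), with n = 10 per group. Read-out was % block of clonic convulsions; ED50 given with 95% confidence limits.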

[15] = Clearance in rat at 1 mg/kg, iv; assay type: ADME, organism-based; conditions: in vivo; procedure, shortened: as §3
Brain [16] = test: Drug uptake in Sprague-Dawley rat brain at 3 mg/kg, po; assay type: ADME, organism-based; conditions: in vivo; procedure, shortened: as §2
Glutamate receptor 1 [17] = target: T1, Glutamate receptor 1 (Homo sapiens, UniProt P42261); test: (§4) Antagonist activity at human iGluA1 receptor flop isoform expressed in CHO-S cells coexpressing TARP gamma-2 assessed as inhibition of glutamate-induced increase in intracellular calcium levels after 2 mins followed by cyclothiazide/glutamate addition by fluo-4 AM dye based fluorescence imaging plate reader method; assay type: cell-based
Rattus norvegicus [18] = species: Rattus norvegicus; test: Potency index, ratio of perampanel ED50 to compound ED50 for inhibition of pentylenetetrazole-induced clonic convulsions in Sprague-Dawley rat; assay type: functional
[19] = Volume of distribution at steady state in rat at 1 mg/kg, iv; assay type: ADME, organism-based; conditions: in vivo, read-out: Vdss; procedure, shortened: as §3
[20] = AUC in rat at 3 mg/kg, po; assay type: ADME, organism-based; conditions: in vivo; procedure, shortened: as §3
Glutamate receptor 1 [21] = target: T1, Glutamate receptor 1; test: as §4, with “gamma-8 and human EAAT3” for “gamma-2”; assay type: cell-based
Procedure, shortened: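 Transiently transfected CHO-S cells (human GluA1Q flop with TARP γ-8 and human EAAT3, DNA ratio 2:3), frozen, thawed, plated overnight at 37 °C; Fluo-4 AM loading 2 h at 22 °C. Compound added, then 2 min later glutamate (5 μM final); cyclothiazide (20 μM) plus glutamate (45 μM) 2 min after. FLIPR Ca2+ read; inhibition relative to 167 μM nonselective antagonist and buffer baseline; four-parameter logistic IC50; mean ± SEM, n ≥ 2.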

Rattus norvegicus [22] = test: Receptor occupancy at TARP gamma-8 containing AMPA receptor in Sprague-Dawley rat at 3 mg/kg, po administered 30 mins prior to addition of 6-[2-Ethoxyethyl-[4-(2-pyridyl)thiazol-2-yl]amino]-3H-1,3-benzothiazol-2-one measured after 40 mins by […]; assay type: functional
Rattus norvegicus [23] = test: Receptor occupancy at TARP gamma-8 containing AMPA receptor in Sprague-Dawley rat at 30 mg/kg, po administered 30 mins prior to addition of 6-[2-Ethoxyethyl-[4-(2-pyridyl)thiazol-2-yl]amino]-3H-1,3-benzothiazol-2-one measured after 40 mins by […]; assay type: functional
Plasma [24] = test: Plasma concentration in Sprague-Dawley rat at 3 mg/kg, po; assay type: ADME, organism-based; conditions: in vivo
[25] = AUC in rat at 1 mg/kg, iv; assay type: ADME, organism-based; conditions: in vivo; procedure, shortened: as §3
Glutamate receptor 1 [26] = target: T1, Glutamate receptor 1; test: Antagonist activity at human iGluA1 receptor flip isoform expressed in CHO-S cells assessed as inhibition of glutamate-induced increase in intracellular calcium levels after 2 mins followed by cyclothiazide/glutamate addition by fluo-4 NW dye based fluorescence imaging plate reader method; assay type: cell-based
Cytochrome P450 1A2 = target: T2, Cytochrome P450 1A2 (Homo sapiens, UniProt P05177); test: Inhibition of human CYP1A2; assay type: ADME
T2 sequence (P05177 whole entry): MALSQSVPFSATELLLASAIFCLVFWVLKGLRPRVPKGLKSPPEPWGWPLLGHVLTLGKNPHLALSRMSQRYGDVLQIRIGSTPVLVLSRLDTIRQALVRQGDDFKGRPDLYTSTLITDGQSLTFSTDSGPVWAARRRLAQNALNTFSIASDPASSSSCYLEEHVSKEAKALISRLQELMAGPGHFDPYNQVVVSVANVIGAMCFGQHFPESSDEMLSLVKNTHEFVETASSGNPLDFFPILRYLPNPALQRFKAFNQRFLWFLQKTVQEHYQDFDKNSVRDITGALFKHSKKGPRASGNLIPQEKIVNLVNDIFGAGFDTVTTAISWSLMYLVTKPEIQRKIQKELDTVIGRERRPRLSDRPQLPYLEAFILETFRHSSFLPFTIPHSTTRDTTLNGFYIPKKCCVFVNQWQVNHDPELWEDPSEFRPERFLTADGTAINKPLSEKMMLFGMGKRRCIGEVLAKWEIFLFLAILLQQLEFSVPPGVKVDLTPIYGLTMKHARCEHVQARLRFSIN

Rattus norvegicus [27] = test: Anticonvulsant activity in po dosed Sprague-Dawley rat assessed as inhibition of pentylenetetrazole-induced clonic convulsions at 1 mg/kg administered 30 mins prior to PTZ dosing measured over 30 mins; assay type: functional
[28] = Oral bioavailability in rat at 3 mg/kg; assay type: ADME, organism-based; conditions: in vivo; procedure, shortened: as §3
[29] = Tmax in rat at 3 mg/kg, po; assay type: ADME, organism-based; conditions: in vivo; procedure, shortened: as §3
Brain [30] = test: Drug uptake in Sprague-Dawley rat brain at 1 mg/kg, po; assay type: ADME, organism-based; conditions: in vivo; procedure, shortened: as §2
Plasma [31] = test: Plasma concentration in Sprague-Dawley rat at 100 mg/kg, po; assay type: ADME, organism-based; conditions: in vivo; procedure, shortened: as §1
Plasma [32] = test: Plasma concentration in Sprague-Dawley rat at 30 mg/kg, po; assay type: ADME, organism-based; conditions: in vivo

T1 sequence (P42261 whole entry, canonical isoform): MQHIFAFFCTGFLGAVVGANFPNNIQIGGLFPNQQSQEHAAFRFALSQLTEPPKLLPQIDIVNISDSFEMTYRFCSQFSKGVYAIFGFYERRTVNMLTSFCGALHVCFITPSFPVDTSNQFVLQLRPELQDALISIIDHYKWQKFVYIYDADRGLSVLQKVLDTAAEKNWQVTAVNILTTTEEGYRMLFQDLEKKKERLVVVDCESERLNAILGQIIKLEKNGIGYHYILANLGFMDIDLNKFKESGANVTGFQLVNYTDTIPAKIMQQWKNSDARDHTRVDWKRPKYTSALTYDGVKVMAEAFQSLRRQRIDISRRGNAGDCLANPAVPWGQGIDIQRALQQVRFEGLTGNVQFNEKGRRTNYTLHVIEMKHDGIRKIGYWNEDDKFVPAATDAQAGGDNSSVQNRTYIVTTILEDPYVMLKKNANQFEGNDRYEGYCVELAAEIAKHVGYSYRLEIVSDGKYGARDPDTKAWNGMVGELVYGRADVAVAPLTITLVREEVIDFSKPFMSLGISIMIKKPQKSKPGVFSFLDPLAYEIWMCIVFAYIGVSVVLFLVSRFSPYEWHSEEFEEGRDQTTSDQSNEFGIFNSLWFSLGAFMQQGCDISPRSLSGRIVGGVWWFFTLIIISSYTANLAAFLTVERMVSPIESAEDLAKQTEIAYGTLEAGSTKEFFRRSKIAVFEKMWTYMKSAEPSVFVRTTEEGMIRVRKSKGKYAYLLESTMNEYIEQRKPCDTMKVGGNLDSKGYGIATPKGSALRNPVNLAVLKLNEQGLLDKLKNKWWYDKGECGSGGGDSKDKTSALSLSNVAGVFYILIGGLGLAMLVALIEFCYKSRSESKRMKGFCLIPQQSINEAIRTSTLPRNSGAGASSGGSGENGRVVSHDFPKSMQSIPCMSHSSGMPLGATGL

SMILES: C[C@@H](c1ccc2[nH]c(=O)sc2c1)c1ccn(-c2ccc(OCCO)cn2)n1
- clearance [1]: 11.4 mL/min/kg
- Occ (Rattus norvegicus [2]): 68%
- Activity (Rattus norvegicus [3]): Non-toxic
- Drug uptake (Brain [4]): 1526 ng/g
- Cmax [5]: 628 ng/mL
- inhibition in vivo at 3 mg/kg (Rattus norvegicus [6]): 80%
- inhibition in vivo at 10 mg/kg (Rattus norvegicus [7]): 100%
- Cp (Plasma [8]): 377 ng/mL
- ED50 (Rattus norvegicus [9]): 1.7 mg/kg
- inhibition (Rattus norvegicus [9]): Dose-dependent effect
- Occ (Rattus norvegicus [10]): 45%
- TD50 [11]: 3.8 mg/kg
- Drug uptake (Brain [12]): 2400 ng/g
- Cp (Plasma [13]): 3360 ng/mL
- Ratio TD50/ED50 (Rattus norvegicus [14]): >58
- clearance [15]: 11.4 mL/min/kg
- Drug uptake (Brain [16]): 477 ng/g
- IC50 (Glutamate receptor 1 [17]): 68.5 µM
- Ratio ED50 (Rattus norvegicus [18]): 10
- Vd [19]: 1.28 L/kg
- AUC [20]: 4220 ng·h/mL
- IC50 (Glutamate receptor 1 [21]): 0.0653 µM
- Occ (Rattus norvegicus [22]): 69%
- Occ (Rattus norvegicus [23]): 96%
- Cp (Plasma [24]): 1269 ng/mL
- AUC [25]: 1470 ng·h/mL
- IC50 (Glutamate receptor 1 [26]): 83.3 µM
- IC50 (Cytochrome P450 1A2): > 10 µM
- inhibition in vivo at 1 mg/kg (Rattus norvegicus [27]): 40%
- bioavailability [28]: 97%
- Tmax [29]: 1.3 h
- Drug uptake (Brain [30]): 133 ng/g
- Cp (Plasma [31]): 8342 ng/mL
- Cp (Plasma [32]): 1780 ng/mL
